“Also recorded” adds a separate entry of the source.
Columns and labels:
human recombinant HDAC1 = human recombinant HDAC1 (Homo sapiens, UniProt Q13547); assay: HDAC activity assay; assay type: biochemical; conditions: HDAC isoforms 1, 6 and 8 tested
VERO cells = assay: Cell viability assay; assay type: cell-based; conditions: VERO versus MCF-7
MDA-MB-231 cells = assay: Cell viability assay; assay type: cell-based; conditions: 72 hours after drug dosing; ERα−/β− breast cancer
Summary of the method: (§1)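 Cell lines: MCF-7 (gift) and MDA-MB-231, DU145 and Vero (ATCC), kept in EMEM with 10% FBS, with or without antibiotics, at 37 °C under 5% CO2. Cells exposed to test compound in duplicate for 72 h; viability read by MTS and MTT colorimetric assays per manufacturer's instructions. IC50 obtained by logit plot analysis.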

MCF-7 cells = assay: Cell viability assay; assay type: cell-based, human
human ERβ LBD = human ERβ LBD (Homo sapiens, UniProt Q92731); assay: ERβ agonist luciferase reporter assay in HEK 293T cells; assay type: cell-based; conditions: 10 μM; for ER subtype preference (ratio of ERα to ERβ agonist activity): agonist assay; for ERβ agonist activity: HEK-luciferase assay
human ERβ LBD, sequence (Q92731 263-530): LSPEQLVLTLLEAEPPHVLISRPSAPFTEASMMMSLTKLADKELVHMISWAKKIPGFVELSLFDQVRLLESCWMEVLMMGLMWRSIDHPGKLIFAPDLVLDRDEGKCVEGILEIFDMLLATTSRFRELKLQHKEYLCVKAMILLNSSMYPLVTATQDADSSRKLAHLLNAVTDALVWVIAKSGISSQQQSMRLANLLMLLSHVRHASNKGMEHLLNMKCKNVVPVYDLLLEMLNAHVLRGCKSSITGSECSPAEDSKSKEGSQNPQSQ

[1] = target: T1, human ERα ligand binding domain (Homo sapiens, UniProt P03372); assay: ERα agonist luciferase reporter assay in HEK 293T cells; assay type: cell-based; conditions: 10 μM, charcoal stripped serum
T1 sequence (P03372 301-595): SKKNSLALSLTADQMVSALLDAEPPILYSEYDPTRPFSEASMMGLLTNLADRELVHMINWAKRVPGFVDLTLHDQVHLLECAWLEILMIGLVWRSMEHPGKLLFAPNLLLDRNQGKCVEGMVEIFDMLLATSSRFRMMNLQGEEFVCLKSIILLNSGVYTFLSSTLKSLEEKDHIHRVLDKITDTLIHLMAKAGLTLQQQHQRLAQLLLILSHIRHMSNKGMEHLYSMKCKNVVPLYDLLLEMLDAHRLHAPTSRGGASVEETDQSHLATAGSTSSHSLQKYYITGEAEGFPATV

DU145 cells = assay: Cell viability assay; assay type: cell-based; conditions: 72 hours after drug dosing; metastatic prostate cancer
Summary of the method: as §1

human recombinant HDAC8 = target: T2, human recombinant HDAC8 (Homo sapiens, UniProt Q9BY41); assay: HDAC activity assay; assay type: biochemical; conditions: maximum concentration tested 100 μM
T2 sequence (Q9BY41 1-377): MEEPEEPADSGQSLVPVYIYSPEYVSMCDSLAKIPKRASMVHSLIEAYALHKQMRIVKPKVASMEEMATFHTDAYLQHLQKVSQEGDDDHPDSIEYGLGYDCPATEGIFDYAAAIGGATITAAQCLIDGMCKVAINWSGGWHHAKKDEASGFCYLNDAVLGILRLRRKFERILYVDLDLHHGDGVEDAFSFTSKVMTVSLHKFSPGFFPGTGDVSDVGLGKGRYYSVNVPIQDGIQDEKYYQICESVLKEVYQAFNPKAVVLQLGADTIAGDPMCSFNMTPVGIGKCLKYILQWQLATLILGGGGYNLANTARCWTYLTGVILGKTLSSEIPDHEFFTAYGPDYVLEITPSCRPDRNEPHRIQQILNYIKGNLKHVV

human recombinant HDAC6 = assay: HDAC activity assay; assay type: biochemical; conditions: HDAC6 vs HDAC1 and HDAC8
Summary of the method: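 Run under contract. Human recombinant HDAC1, HDAC6 or HDAC8 incubated with HDAC substrate, 5 μg BSA and serial dilutions of test compound (DMSO stocks; 1% DMSO final, top 100 μM) in duplicate, 37 °C, 30 min. Developer added for 15 min at room temperature; fluorescence ex 360/em 460 nm.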

human recombinant HDAC1, sequence (Q13547 whole entry, canonical isoform): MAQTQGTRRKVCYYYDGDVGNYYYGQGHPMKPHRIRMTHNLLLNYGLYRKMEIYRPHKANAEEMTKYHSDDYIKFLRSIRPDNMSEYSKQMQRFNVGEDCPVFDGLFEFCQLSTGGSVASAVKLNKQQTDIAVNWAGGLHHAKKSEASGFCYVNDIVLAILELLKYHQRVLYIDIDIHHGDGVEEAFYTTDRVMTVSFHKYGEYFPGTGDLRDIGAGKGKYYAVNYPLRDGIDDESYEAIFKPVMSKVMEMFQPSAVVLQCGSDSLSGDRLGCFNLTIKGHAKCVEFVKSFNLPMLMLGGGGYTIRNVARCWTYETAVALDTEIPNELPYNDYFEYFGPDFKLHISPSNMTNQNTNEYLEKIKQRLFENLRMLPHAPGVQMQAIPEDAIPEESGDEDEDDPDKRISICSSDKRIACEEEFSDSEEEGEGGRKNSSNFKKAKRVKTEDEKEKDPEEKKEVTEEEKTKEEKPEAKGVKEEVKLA

| SMILES | HDAC inhibition activity, overall (isoform not given) (human recombinant HDAC1) | in vitro therapeutic index (IVTI) (VERO cells) | antiproliferative activity IC50, MDA-MB-231 (MDA-MB-231 cells) | ER subtype preference (ratio of ERα to ERβ agonist activity) (human ERβ LBD) | also measured |
| --- | --- | --- | --- | --- | --- |
| C[C@]12CC[C@@H]3c4ccc(O)cc4CC[C@H]3[C@@H]1CC[C@@]2(O)c1cn(CCCC(=O)NO)nn1 [1a, 4-(4-((8R,9S,13S,14S,17S)-3,17-dihydroxy-13-methyl-7,8,9,11,12,13,14,15,16,17-decahydro-6H-cyclopenta[a]phenanthren-17-yl)-1H-1,2,3-triazol-1-yl)-N-hydroxybutanamide] | most potent HDACi | greater IVTI | comparable; also recorded: inhibit the growth of MDA-MB-231 | too weak in vitro to have an obvious preference | antiproliferative activity IC50, MCF-7 (MCF-7 cells; 72 hours after drug dosing, ERα+/β+ breast cancer): comparable |
| C[C@]12CC[C@@H]3c4ccc(O)cc4CC[C@H]3[C@@H]1CC[C@@]2(O)c1cn(CCCCC(=O)NO)nn1 [1b, 5-(4-((8R,9S,13S,14S,17S)-3,17-dihydroxy-13-methyl-7,8,9,11,12,13,14,15,16,17-decahydro-6H-cyclopenta[a]phenanthren-17-yl)-1H-1,2,3-triazol-1-yl)-N-hydroxypentanamide] |  |  |  |  | ERα agonist activity (fold activation, relative to control no drug) [1]: most significant ERα agonist effect |
| C[C@]12CC[C@@H]3c4ccc(O)cc4CC[C@H]3[C@@H]1CC[C@@]2(O)c1cn(CCCCCC(=O)NO)nn1 [1c, 6-(4-((8R,9S,13S,14S,17S)-3,17-dihydroxy-13-methyl-7,8,9,11,12,13,14,15,16,17-decahydro-6H-cyclopenta[a]phenanthren-17-yl)-1H-1,2,3-triazol-1-yl)-N-hydroxyhexanamide] | most potent HDACi; also recorded: nM HDACi potency |  | inhibit the growth of MDA-MB-231 | preferentially bind ERβ | antiproliferative activity IC50, DU145 (DU145 cells): evidence of DU145 cell growth inhibition; ERβ agonist activity (human ERβ LBD): significant ERβ activation |
| C[C@]12CC[C@@H]3c4ccc(O)cc4CC[C@H]3[C@@H]1CC[C@@]2(O)c1cn(CCCCCCC(=O)NO)nn1 [1d, 7-(4-((8R,9S,13S,14S,17S)-3,17-dihydroxy-13-methyl-7,8,9,11,12,13,14,15,16,17-decahydro-6H-cyclopenta[a]phenanthren-17-yl)-1H-1,2,3-triazol-1-yl)-N-hydroxyheptanamide] | most potent HDACi; also recorded: nM HDACi potency |  | inhibit the growth of MDA-MB-231 | preferentially bind ERβ | ERα agonist activity (fold activation, relative to control no drug) [1]: most significant ERα agonist effect; antiproliferative activity IC50, DU145 (DU145 cells): evidence of DU145 cell growth inhibition; HDAC8 inhibition IC50 (human recombinant HDAC8): order of magnitude greater HDAC8 inhibition; ERβ agonist activity (human ERβ LBD): significant ERβ activation |
| C[C@]12CC[C@@H]3c4ccc(O)cc4CC[C@H]3[C@@H]1CC[C@@]2(O)c1cn(CCCCCCCC(=O)NO)nn1 [1e, 8-(4-((8R,9S,13S,14S,17S)-3,17-dihydroxy-13-methyl-7,8,9,11,12,13,14,15,16,17-decahydro-6H-cyclopenta[a]phenanthren-17-yl)-1H-1,2,3-triazol-1-yl)-N-hydroxyoctannamide] | poor HDAC inhibition profile |  |  | too weak in vitro to have an obvious preference |  |
| CC/C(=C(\c1ccccc1)c1ccc(OCCN(C)Cc2ccc(-c3cn(CCCCCC(=O)NO)nn3)cc2)cc1)c1ccccc1 [compound 2, Tamoxifen-Triazolylhydroxamic acid] |  | greater IVTI |  |  | potency relative to SAHA against MCF-7 (fold less potent) (MCF-7 cells): about 1.7 fold |
| CC/C(=C(\c1ccccc1)c1ccc(OCCN(C)Cc2ccc(NC(=O)CCCCCCC(=O)NO)cc2)cc1)c1ccccc1 [compound 3, Tamoxifen-SAHA Conjugate] |  | greater IVTI |  |  | HDAC isoform selectivity (human recombinant HDAC6): selective for HDAC6; potency relative to SAHA against MCF-7 (fold less potent) (MCF-7 cells): equipotent to SAHA |
